Laboratory results taken from ChEMBL document CHEMBL4261559, “Small molecule piperazinyl-benzimidazole antagonists of the gonadotropin-releasing hormone (GnRH) receptor” (Medchemcomm, 2017).

Test system: not listed separately
Test: Thermodynamic solubility of compound in simulated gastric fluid at pH 1.2 after 24 hrs by LC-QTOFMS analysis
Format: physicochemical
Settings: simulated gi fluid, pH 1.2, 24 h
Procedure, shortened: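 Solid sample was suspended in 450 uL of buffer to about 2 mg/mL and shaken at 200 RPM for 24 h at ambient temperature (22.6-25.0 °C). The suspension was filtered, and the filtrate was diluted as needed (undiluted up to 10000x). Filtrate was quantified by LC-QTOFMS against a calibration curve prepared from a 10 mM DMSO stock. Two reference standards were run in triplicate in each medium.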

Structure (SMILES)	Therm_solubility
CC(C)(C)c1ccc(-c2nc3c(N4CCN(Cc5cn(CCF)nn5)CC4)cccc3[nH]2)cc1	2.098 µg/mL

Target: T1, Gonadotropin-releasing hormone receptor (Homo sapiens, UniProt P30968)
T1 sequence (P30968 whole entry): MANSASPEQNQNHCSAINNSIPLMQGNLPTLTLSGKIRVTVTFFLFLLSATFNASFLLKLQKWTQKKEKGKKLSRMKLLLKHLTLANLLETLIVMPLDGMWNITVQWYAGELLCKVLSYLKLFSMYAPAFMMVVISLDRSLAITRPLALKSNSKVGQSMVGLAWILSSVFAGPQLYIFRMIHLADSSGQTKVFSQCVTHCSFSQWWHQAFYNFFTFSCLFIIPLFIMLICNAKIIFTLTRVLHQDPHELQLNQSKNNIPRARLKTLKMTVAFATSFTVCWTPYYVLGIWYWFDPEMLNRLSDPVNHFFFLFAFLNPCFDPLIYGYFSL
Test: Antagonist activity at N-terminal FLAG-tagged human full-length GnRHR expressed in HEK293T cells assessed as inhibition of GnRH-induced calcium mobilization preincubated for 15 mins followed by agonist addition by FLIPR assay
Format: functional, cell-based
Settings: not given

Structure (SMILES)	IC50	Ki
CC(C)(C)c1ccc(-c2nc3c(N4CCN(Cc5cn([C@@H]6O[C@H](CO)[C@@H](O)[C@H](O)[C@H]6O)nn5)CC4)cccc3[nH]2)cc1	> 10 µM	> 1 µM
CC(C)(C)c1ccc(-c2nc3c(N4CCN(CCF)CC4)cccc3[nH]2)cc1	12.6 µM	0.254 µM
CC(=O)N[C@@H]1[C@@H](OC(C)=O)[C@H](OC(C)=O)[C@@H](COC(C)=O)O[C@H]1n1cc(CN2CCN(c3cccc4[nH]c(-c5ccc(C(C)(C)C)cc5)nc34)CC2)nn1	7.94 µM	0.157 µM
COc1cc(OC)c(NC(=O)c2ccc(Cc3cc4c(cc3C)C(C)(C)CCC4(C)C)o2)c(OC)c1	1 µM	0.019 µM
CC(C)(C)c1ccc(-c2nc3c(N4CCN(Cc5cccc6nccnc56)CC4)cccc3[nH]2)cc1	0.631 µM	0.0122 µM

Second part, the molecule after the results:

IC50	Ki	Structure (SMILES)
20 µM	0.41 µM	CC(C)(C)c1ccc(-c2nc3c(N4CCN(Cc5cn(-c6ccc(F)cc6)nn5)CC4)cccc3[nH]2)cc1
0.794 µM	0.0138 µM	CC(C)(C)c1ccc(-c2nc3c(N4CCN(Cc5cn(CCF)nn5)CC4)cccc3[nH]2)cc1
5.01 µM	0.104 µM	CC(C)(C)c1ccc(-c2nc3c(N4CCN(Cc5cn(-c6nc7ccccc7[nH]6)nn5)CC4)cccc3[nH]2)cc1
20 µM	0.395 µM	C#CCN1CCN(c2cccc3[nH]c(-c4ccc(C(C)(C)C)cc4)nc23)CC1
10 µM	0.186 µM	CC(C)(C)OC(=O)N[C@@H](Cn1cc(CN2CCN(c3cccc4[nH]c(-c5ccc(C(C)(C)C)cc5)nc34)CC2)nn1)C(=O)O
